Results: ChEMBL document CHEMBL3297703, “Novel quinuclidinyl heteroarylcarbamate derivatives as muscarinic receptor antagonists” (Bioorg Med Chem, 2014)
Active and inactive are the calls of the source. No cut-off for these calls is given here.

What was measured:
[1] = test system: Rattus norvegicus; test: Bronchodilatory effect in it dosed Sprague-Dawley rat assessed as inhibition of CCh-induced bronchoconstriction after 24 hrs; type: functional; settings: read-out: ID50 (the source's name)
Outline: (§1)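 Anaesthetised, cannulated male Sprague-Dawley rats dosed once intratracheally; 24 h later CCh (30 μg/kg) given, with bronchoconstriction (airway pressure via transducer) and salivation (net weight gain of cotton balls in oral cavity) recorded together in the same animal.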

[2] = Drug uptake in it dosed Sprague-Dawley rat submandibular gland after 24 hrs; type: ADME, organism-based; settings: in vivo
[3] = test system: Lung; test: Drug uptake in it dosed Sprague-Dawley rat lung after 24 hrs; type: ADME, organism-based; settings: in vivo, inhaled_or_intranasal
[4] = species on record: Rattus norvegicus; test: Effect on CCh-induced salivation in Sprague-Dawley rat after 24 hrs; type: ADME, organism-based; settings: in vivo; outline: as §1
[5] = species on record: Rattus norvegicus; test: Ratio of ID50 for effect on CCh-induced salivation in Sprague-Dawley rat to ID50 for inhibition of CCh-induced bronchoconstriction Sprague-Dawley rat
[6] = biological target: Muscarinic acetylcholine receptor M3 (Rattus norvegicus, UniProt P08483); test: Displacement of [3H]-NMS from Sprague-Dawley rat muscarinic M3 receptor in submandibular gland
[7] = biological target: T1, Muscarinic acetylcholine receptor M1 (Rattus norvegicus, UniProt P08482); test: Displacement of [3H]-NMS from Sprague-Dawley rat muscarinic M1 receptor in cortex membrane; type: cell membranes
T1 sequence (P08482 whole entry): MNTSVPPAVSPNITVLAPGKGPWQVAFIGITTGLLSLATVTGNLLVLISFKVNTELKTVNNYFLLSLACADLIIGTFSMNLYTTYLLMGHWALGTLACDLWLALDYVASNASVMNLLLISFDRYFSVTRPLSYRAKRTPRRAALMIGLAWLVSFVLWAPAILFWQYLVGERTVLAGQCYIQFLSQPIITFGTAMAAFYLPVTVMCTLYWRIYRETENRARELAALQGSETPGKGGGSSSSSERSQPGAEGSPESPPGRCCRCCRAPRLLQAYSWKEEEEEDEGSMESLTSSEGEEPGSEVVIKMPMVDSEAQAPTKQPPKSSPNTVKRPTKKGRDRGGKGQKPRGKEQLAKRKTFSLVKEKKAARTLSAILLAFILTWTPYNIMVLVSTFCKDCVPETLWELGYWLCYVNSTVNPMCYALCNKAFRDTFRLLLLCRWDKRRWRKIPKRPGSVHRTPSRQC

[8] = test system: Rattus norvegicus; test: Bronchodilatory effect in Sprague-Dawley rat assessed as inhibition of CCh-induced bronchoconstriction at 0.5 ug/kg, it after 2 hrs; type: functional
Outline: (§2)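 Male Sprague-Dawley rats (250–400 g) anaesthetised with pentobarbital sodium (50 mg/kg i.p.), tracheally cannulated, given pancuronium bromide 0.2 mg/kg i.v. Compound given intratracheally at 0.5 μg/kg; CCh 30 μg/kg challenge at 0.25, 0.5, 2 or 24 h post-dose; airway pressure by pressure transducer. Inhibition expressed as mean percentage of control value, n = 3.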

[9] = biological target: T2, Muscarinic acetylcholine receptor M2 (Rattus norvegicus, UniProt P10980); test: Displacement of [3H]-NMS from Sprague-Dawley rat muscarinic M2 receptor in heart
T2 sequence (P10980 whole entry): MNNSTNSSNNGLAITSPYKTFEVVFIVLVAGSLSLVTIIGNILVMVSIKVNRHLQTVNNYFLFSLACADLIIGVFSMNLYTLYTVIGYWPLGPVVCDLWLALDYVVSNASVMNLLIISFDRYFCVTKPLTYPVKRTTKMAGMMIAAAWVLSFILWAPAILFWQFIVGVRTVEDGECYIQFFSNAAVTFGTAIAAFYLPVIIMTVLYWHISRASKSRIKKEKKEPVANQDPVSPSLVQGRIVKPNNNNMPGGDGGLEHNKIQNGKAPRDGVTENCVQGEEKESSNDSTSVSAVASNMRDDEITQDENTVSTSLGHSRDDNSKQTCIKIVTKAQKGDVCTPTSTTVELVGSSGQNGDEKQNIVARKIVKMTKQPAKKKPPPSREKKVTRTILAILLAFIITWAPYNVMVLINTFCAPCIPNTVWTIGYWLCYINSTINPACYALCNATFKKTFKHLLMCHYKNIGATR

[10] = test system: Rattus norvegicus; test: Bronchodilatory effect in Sprague-Dawley rat assessed as inhibition of CCh-induced bronchoconstriction at 0.5 ug/kg, it after 0.5 hrs; type: functional; outline: as §2
[11] = test system: Rattus norvegicus; test: Bronchodilatory effect in Sprague-Dawley rat assessed as inhibition of CCh-induced bronchoconstriction at 0.5 ug/kg, it after 0.25 hrs; type: functional; outline: as §2
[12] = biological target: Muscarinic acetylcholine receptor M3 (Rattus norvegicus) (UniProt P08483); test: Displacement of [3H]-NMS from Sprague-Dawley rat muscarinic M3 receptor in submandibular gland measured after single/double washout
[13] = test system: Rattus norvegicus; test: Bronchodilatory effect in Sprague-Dawley rat assessed as inhibition of CCh-induced bronchoconstriction at 0.5 ug/kg, it after 24 hrs; type: functional; outline: as §2
[14] = test system: Rattus norvegicus; test: Bronchodilatory effect in it dosed Sprague-Dawley rat assessed as inhibition of CCh-induced bronchoconstriction at 15 mins to 1 hr; type: functional, organism-based

Muscarinic acetylcholine receptor M3, sequence (P08483 whole entry): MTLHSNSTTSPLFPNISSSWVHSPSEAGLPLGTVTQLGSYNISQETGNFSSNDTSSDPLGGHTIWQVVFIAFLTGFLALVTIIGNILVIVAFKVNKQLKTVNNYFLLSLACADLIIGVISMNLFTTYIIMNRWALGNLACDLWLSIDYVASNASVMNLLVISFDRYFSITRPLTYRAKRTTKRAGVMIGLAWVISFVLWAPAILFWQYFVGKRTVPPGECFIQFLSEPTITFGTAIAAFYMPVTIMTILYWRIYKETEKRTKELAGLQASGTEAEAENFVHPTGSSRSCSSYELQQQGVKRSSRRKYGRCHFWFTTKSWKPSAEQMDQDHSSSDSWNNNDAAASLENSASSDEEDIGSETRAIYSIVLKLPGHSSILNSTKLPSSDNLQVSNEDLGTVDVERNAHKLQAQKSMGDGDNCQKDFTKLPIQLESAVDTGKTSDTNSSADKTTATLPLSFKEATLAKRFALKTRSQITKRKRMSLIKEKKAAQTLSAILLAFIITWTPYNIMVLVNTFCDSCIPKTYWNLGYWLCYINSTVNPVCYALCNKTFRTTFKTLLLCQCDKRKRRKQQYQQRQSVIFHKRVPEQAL
Muscarinic acetylcholine receptor M3 (Rattus norvegicus), sequence (P08483 whole entry, looked up): as the sequence (P08483 whole entry) above

SMILES	Ki [6] [nM]	Ki [7] [nM]	Ki [9] [nM]	other results
C[N+]12CCC(OC(=O)Nc3ncsc3-c3cccc(Cl)c3)(CC1)CC2.[Br-]	–	–	–	ED50 [1]: 0.08 µg/kg; Drug uptake [2]: Active; Drug uptake [3]: Active; ID50 [4]: 4.2 µg/kg; Ratio [5]: 53
C[N+]12CCC(OC(=O)Nc3ccsc3-c3ccccc3)(CC1)CC2	0.02	0.02	0.027	inhibition in vivo at 0.0005 mg/kg [8]: 86%; inhibition in vivo at 0.0005 mg/kg [10]: 78%; inhibition in vivo at 0.0005 mg/kg [11]: 42%
O=C(Nc1ccsc1-c1ccccc1)O[C@H]1CN2CCC1CC2	0.19	0.19	0.82	–
C[N+]12CCC(OC(=O)Nc3ncsc3-c3cccc(C(F)(F)F)c3)(CC1)CC2	1.8	2.3	14	–
O=C(Nc1ccccc1-c1ccccc1)OC12CCN(CC1)CC2	0.14	0.32	3.8	–
O=C(Nc1ccsc1-c1ccccc1)O[C@@H]1CN2CCC1CC2	4	4.6	13	–
C[N+]12CCC(OC(=O)Nc3ncsc3-c3ccc(F)cc3)(CC1)CC2	0.1	0.073	0.21	–
O=C(Nc1sccc1-c1ccccc1)OC12CCN(CC1)CC2	0.12	0.33	1.4	–
CC(C)[N+]1(C)C2CCC1CC(OC(=O)C(CO)c1ccccc1)C2 (stereo not drawn)	–	–	–	inhibition [12]: inactive; inhibition in vivo at 0.0005 mg/kg [13]: 15%; inhibition in vivo at 0.0005 mg/kg [8]: 83%; inhibition in vivo at 0.0005 mg/kg [10]: 85%; inhibition in vivo at 0.0005 mg/kg [11]: 70%
C[N+]1(C)[C@@H]2C[C@@H](OC(=O)C(O)(c3cccs3)c3cccs3)C[C@H]1[C@@H]1O[C@@H]12.O.[Br-] [TIOTROPIUM BROMIDE]	0.3	0.16	0.15	inhibition [12]: Active; inhibition in vivo at 0.0005 mg/kg [13]: 78%; inhibition in vivo at 0.0005 mg/kg [8]: 83%; ED50 [1]: 0.12 µg/kg; Drug uptake [2]: Active; Drug uptake [3]: Active; ID50 [4]: 1.9 µg/kg; inhibition in vivo at 0.0005 mg/kg [10]: 59%; Ratio [5]: 16; inhibition in vivo at 0.0005 mg/kg [11]: 44%
O=C(Nc1scnc1-c1ccccc1)O[C@H]1CN2CCC1CC2	12	8.7	39	–
C[N+]12CCC(CC1)[C@@H](OC(=O)Nc1ncsc1-c1ccccc1)C2	0.37	0.37	1.2	inhibition in vivo at 0.0005 mg/kg [13]: 14%; inhibition in vivo at 0.0005 mg/kg [8]: 54%; inhibition in vivo at 0.0005 mg/kg [10]: 62%; inhibition in vivo at 0.0005 mg/kg [11]: 74%
C[N+]12CCC(OC(=O)Nc3ncsc3-c3cccc(Cl)c3)(CC1)CC2 [listing 1 of 2 here]	0.049	0.041	0.053	inhibition in vivo at 0.0005 mg/kg [13]: 82%; inhibition in vivo at 0.0005 mg/kg [8]: 84%; inhibition in vivo at 0.0005 mg/kg [10]: 67%; inhibition in vivo at 0.0005 mg/kg [11]: 67%
O=C(Nc1ncsc1-c1ccccc1)OC12CCN(CC1)CC2	–	0.39	0.8	–
C[N+]1(C)CCC(OC(=O)C(O)(c2ccccc2)C2CCCC2)C1.[Br-] (stereo not drawn) [GLYCOPYRRONIUM BROMIDE]	–	–	–	inhibition [14]: Active; ED50 [1]: 3.4 µg/kg
C[N+]12CCC(OC(=O)Nc3ncsc3-c3cccc(Cl)c3)(CC1)CC2 [listing 2 of 2 here]	–	–	–	inhibition [14]: Active; inhibition [12]: inactive
C[N+]12CCC(OC(=O)Nc3ncsc3-c3ccccc3)(CC1)CC2	0.064	0.055	0.12	inhibition in vivo at 0.0005 mg/kg [13]: 61%
C[N+]12CCC(OC(=O)Nc3ncsc3-c3cc(Cl)cc(Cl)c3)(CC1)CC2	0.12	0.12	0.64	–
O=C(O[C@H]1C[N+]2(CCCOc3ccccc3)CCC1CC2)C(O)(c1cccs1)c1cccs1.[Br-] [ACLIDINIUM BROMIDE]	–	–	–	ED50 [1]: 0.4 µg/kg; ID50 [4]: 9.4 µg/kg; Ratio [5]: 24
O=C(Nc1ncsc1-c1ccccc1)O[C@H]1CN2CCC1CC2	0.93	0.75	1.9	–
O=C(Nc1cscc1-c1ccccc1)OC12CCN(CC1)CC2	0.21	0.51	3.6	–
C[N+]12CCC(CC1)[C@@H](OC(=O)Nc1ncsc1-c1cccc(Cl)c1)C2	0.25	0.31	1.2	inhibition in vivo at 0.0005 mg/kg [8]: 50%; inhibition in vivo at 0.0005 mg/kg [10]: 64%; inhibition in vivo at 0.0005 mg/kg [11]: 64%
O=C(Nc1ncoc1-c1ccccc1)O[C@H]1CN2CCC1CC2	9.7	8.7	59	–
O=C(Nc1ccsc1-c1ccccc1)OC12CCN(CC1)CC2	0.056	0.095	0.46	–
